Screens deposited in PubChem by Sanford-Burnham Center for Chemical Genomics.
An excerpt weighted towards active compounds, which were near 2.3% of everything screened.
STEP inh: inhibitors of human striatal-enriched phosphatase STEP. P54829. recombinant STEP, OMFP fluorogenic substrate, fluorescence. inhibition, % at 20 µM. actives 0.25% (n = 360,000);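 active = inhibition at 20 µM, scaled per plate between control wells, above about 37%, limit read from the data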;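 note: 0% = DMSO with enzyme and substrate and 100% = substrate only without enzyme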
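Test system: STEP tyrosine phosphatase / Reagent: OMFP at 25 µM / Doses: 20 µM, 1% DMSO / Read-out: percent inhibition scaled to no-enzyme and uninhibited-enzyme controls, plate-pattern corrected / Detection: FITC-channel fluorescence of OMFP product / Medium: Bis-Tris buffer pH 6.0, 2.5 mM DTT, 0.005% Tween 20 / Schedule: 20 min at room temperature, dark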
DNMT1 inh: DNMT1 (human) enzyme inhibition. DNMT1 molecular beacon, Hinp1I cleavage, fluorescence. inhibition (reported as % activation of signal), % at 10 µM. actives 0.83% (n = 360,000); in the data active = inhibition above about 50%
Scp1 inh: Scp-1 (human) phosphatase inhibition; inhibition, % at 20 µM; Q9GZU7; Recombinant Scp1, phosphopeptide, malachite green phosphate absorbance; actives 0.88% (n = 340,000);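 active = inhibition above about 50% at 20 µM, limit read from the data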;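 note: plate controls were DMSO wells with enzyme for no effect and wells lacking enzyme for full effect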
Target sequence (Q9GZU7 76-261 limits assumed): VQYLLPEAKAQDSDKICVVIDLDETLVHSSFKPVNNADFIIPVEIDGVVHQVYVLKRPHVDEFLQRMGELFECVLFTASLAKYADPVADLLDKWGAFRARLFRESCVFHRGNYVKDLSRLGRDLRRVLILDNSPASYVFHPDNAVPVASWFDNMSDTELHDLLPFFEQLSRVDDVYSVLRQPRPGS
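Material – SCP-1 phosphatase catalytic domain, residues 76-261 · Buffer or medium – Acidic Tris acetate buffer with magnesium and detergent · Also added – Phospho 17-mer peptide substrate · Compound – single 20 µM dose, 1% DMSO · Times – 45 min room-temperature reaction, 5 min colour, 30 min stabiliser · Technique – Phosphate-binding colour reagent, absorbance read at 630 nm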
LMPTP inh: blocks human LMPTP phosphatase. actives 0.22% (n = 360,000). recombinant LMPTP-A, OMFP fluorogenic substrate, fluorescence intensity. inhibition, % at 20 µM;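 active = compounds that cut the enzyme signal by at least half of the control window in the single-dose screen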;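 note: plate controls were DMSO wells with enzyme plus substrate for no effect and substrate without enzyme for full effect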
Target sequence (P24666 whole entry, looked up): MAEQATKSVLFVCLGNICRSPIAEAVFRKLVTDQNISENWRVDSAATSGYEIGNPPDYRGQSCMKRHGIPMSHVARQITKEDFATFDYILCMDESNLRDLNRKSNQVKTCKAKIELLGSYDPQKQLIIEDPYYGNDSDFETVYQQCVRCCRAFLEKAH
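Buffer or medium: Bis-Tris pH 6.0, DTT, detergent; Assay system: LMPTP-A enzyme; Quantity: 0.625 nM enzyme; Detection: endpoint fluorescence intensity; Times: 50 min dark incubation at room temperature; Controls: substrate-only low control, DMSO enzyme-plus-substrate high control; Doses: single 20 µM dose; Read-out: percent inhibition versus substrate-only and uninhibited controls; Reagent: 400 µM OMFP.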
NadD block: inhibitors of Staphylococcus aureus NadD; AID 602399; actives 0.78% (n = 360,000); purified NadD enzyme, colorimetric absorbance read-out; inhibition, % at 20 µM; in the data active = inhibition above about 26%
SUMO1 PPI mod: SUMO1-SIM interaction modulation. inhibition, % at 20 µM. actives 0.33% (n = 360,000). SUMO1 binding to a labelled peptide, TR-FRET, 1 h; in the data active = inhibition above about 37%
Target sequence (P63165 whole entry, looked up): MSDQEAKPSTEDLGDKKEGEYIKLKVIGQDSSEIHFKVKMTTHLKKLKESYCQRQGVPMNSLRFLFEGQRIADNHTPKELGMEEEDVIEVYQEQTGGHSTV
DNMT1 interf DR: shows spectral interference in the DNMT1 beacon assay; shares compounds with DNMT1 inh; molecular beacon fluorescence, spectral interference counter-screen; IC50, µM; 200 tested, under 10 active; AID 602382; call rule not given here
DNMT1 confirm: DNMT1 inhibition confirmation, single concentration; shares compounds with DNMT1 inh; inhibition, % at 10 µM; actives 8% (n = 2,300); DNMT1 molecular beacon HinP1I cleavage, fluorescence;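 active = average inhibition of at least 30% in the single-concentration confirmation test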
DNMT1 interf: beacon fluorescence artifact counter-screen; AID 602387; DNMT1 molecular beacon spectral interference counterscreen, fluorescence 485/520; activation (fluorescence interference), % at 10 µM; actives 1% (n = 2,300); shares compounds with DNMT1 inh;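 active = activation of at least 30% at 10 µM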;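 note: DNMT1 catalytic domain with a HinP1I cleavage step and a FAM/dabcyl DNA beacon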
* marks the source's active call; other numbers are inactive results.

`Cc1cc(C)c(C)c(S(=O)(=O)N2CCN(c3ncnc4ccccc34)CC2)c1C` gave STEP inh 6, DNMT1 inh 75*, Scp1 inh 5, LMPTP inh 9, NadD block 4, SUMO1 PPI mod 7, DNMT1 confirm 0 and DNMT1 interf 2.
COc1ccc(NC(=O)C2Cc3c(-c4ccc5c(c4)OCO5)ccnc3O2)cc1 (configuration not stated) was read as STEP inh -1, DNMT1 inh -1, LMPTP inh 0, NadD block 2 and SUMO1 PPI mod 15.
For COc1ccc(-c2c(C#Cc3ccc(N(C)C)cc3)c3ccccc3n2C)cc1 the results were STEP inh 2, DNMT1 inh 57*, Scp1 inh 1, LMPTP inh 1, NadD block 17, SUMO1 PPI mod -20, DNMT1 confirm 3 and DNMT1 interf -2.
Cc1cccc(NC(=S)N(CCCN2CCOCC2)C(C)c2cc3ccccc3o2)c1C (configuration not stated) was read as STEP inh 3, DNMT1 inh 54*, Scp1 inh -6, LMPTP inh -2, NadD block -5, SUMO1 PPI mod 2, DNMT1 confirm 1 and DNMT1 interf -1.
Screening Cc1nn(-c2ccccc2)c(Cl)c1/C=N/Nc1ccc(S(=O)(=O)Nc2ccccc2C(=O)O)cc1[N+](=O)[O-] returned STEP inh 8, DNMT1 inh 100*, Scp1 inh 0, LMPTP inh 43, NadD block 20, SUMO1 PPI mod 21, DNMT1 interf DR >99, DNMT1 confirm 82* and DNMT1 interf -10.
For Cc1cc(/C=C2\SC(=S)NC2=O)c(C)n1C the results were STEP inh -4, DNMT1 inh 92*, Scp1 inh -7, LMPTP inh 7, NadD block 35*, SUMO1 PPI mod 43*, DNMT1 confirm 3 and DNMT1 interf 4.
For COc1ccc(/C=C2\SC(=S)N(CCCC(=O)Nc3cccc(C(=O)O)c3)C2=O)cc1OC the results were STEP inh -1, DNMT1 inh -1, Scp1 inh -11, LMPTP inh 1, NadD block 15 and SUMO1 PPI mod -16.
For c1ccc(-c2csc3ncnc(N4CCN(Cc5ccc6c(c5)OCO6)CC4)c23)cc1 the results were STEP inh 3, DNMT1 inh -5, Scp1 inh -10, LMPTP inh 4, NadD block -3 and SUMO1 PPI mod 26.
For CCOc1ccc(Br)cc1C(=O)Nc1ccc(C(=O)NCC(C)C)cc1 the results were STEP inh -6, DNMT1 inh 63*, Scp1 inh 3, LMPTP inh -2, NadD block 4, SUMO1 PPI mod -4, DNMT1 confirm 4 and DNMT1 interf 4.
`Nc1ccc(Nc2ccccc2)c(S(=O)(=O)O)c1` gave STEP inh 97*, DNMT1 inh 97*, Scp1 inh 83*, LMPTP inh 70*, NadD block 7, SUMO1 PPI mod 58*, DNMT1 confirm 8 and DNMT1 interf -2.
For COc1ccc(/C=C/C(=O)C(C)(C)C)cc1OC the results were STEP inh 0, DNMT1 inh 50*, Scp1 inh -8, LMPTP inh -1, NadD block -6, SUMO1 PPI mod -12, DNMT1 confirm 4 and DNMT1 interf 4.
`O=C(COC(=O)C1CC(=O)N(Cc2ccco2)C1)c1ccc(OC(=O)c2ccco2)cc1` (configuration not stated) gave STEP inh 10, DNMT1 inh 76*, Scp1 inh 81*, LMPTP inh 18, NadD block 36*, SUMO1 PPI mod 25, DNMT1 confirm 5 and DNMT1 interf 3.
For COc1ccc(OC)c(-c2csc3nnc(SCC(=O)Nc4ccc(NC(C)=O)cc4)n23)c1 the results were STEP inh 2, DNMT1 inh -4, Scp1 inh 0, LMPTP inh 0, NadD block 0 and SUMO1 PPI mod 4.
CCc1ccccc1NC(=O)CSc1ccsc1[N+](=O)[O-] was read as STEP inh 3, DNMT1 inh 53*, Scp1 inh 48, LMPTP inh 7, NadD block -5, SUMO1 PPI mod -15, DNMT1 confirm 5 and DNMT1 interf 2.
For CC(=O)c1oc2ccccc2c1NC(=O)COC(=O)c1ccc(-n2nc(C)cc2C)cc1 the results were STEP inh 0, DNMT1 inh 54*, Scp1 inh 16, LMPTP inh 19, NadD block 5, SUMO1 PPI mod -1, DNMT1 confirm 1 and DNMT1 interf 3.
For NC(=O)CC(NC(=O)Cc1cccc2ccccc12)c1ccc(NC2CCCCCCC2)c([N+](=O)[O-])c1 (configuration not stated) the results were STEP inh 3, DNMT1 inh 60*, Scp1 inh 0, LMPTP inh 1, NadD block 7, SUMO1 PPI mod 0, DNMT1 confirm 1 and DNMT1 interf 6.
`CCCOc1ccccc1/C=C1\SC(N)=NC1=O` gave STEP inh -1, DNMT1 inh 0, Scp1 inh -3, LMPTP inh 1, NadD block -4 and SUMO1 PPI mod -15.
Screening COc1cccc(C(=O)Nc2cccc3c2ccc2cccn23)c1 returned STEP inh 0, DNMT1 inh -6, Scp1 inh -2, LMPTP inh 0, NadD block 3 and SUMO1 PPI mod 8.
`CCN1C(=NCCCOC(C)C)N[C@@H](CCc2ccccc2)[C@H](C(=O)NCCCOC(C)C)[C@H]1C` gave STEP inh -2, DNMT1 inh 5, Scp1 inh 2, LMPTP inh -4, NadD block 3 and SUMO1 PPI mod 0.
`NCCCC[C@@H]1NC(=O)c2cc([N+](=O)[O-])cc(F)c2NCCCC[C@@H](C(N)=O)NC(=O)CNC1=O` gave STEP inh -1, DNMT1 inh 104*, Scp1 inh -6, LMPTP inh -9, NadD block -5, SUMO1 PPI mod -99, DNMT1 confirm 8 and DNMT1 interf 8.
O/N=C(\Cn1ccnc1)c1ccccc1 was read as STEP inh -2, DNMT1 inh -3, Scp1 inh 0, LMPTP inh 0, NadD block -2 and SUMO1 PPI mod 6.
For O=C1NC[C@H](CCCCN2C[C@H](Cc3ccccc3)N(CC3CCCCC3)C(=O)C2=O)N(CC2CCCCC2)C1=O the results were LMPTP inh 0, NadD block 23 and SUMO1 PPI mod 2.
